Most compounds without a hit are left out; they make up all but 2.4% or so of the library.
S100A4 inh HTS: S100A4-myosin IIA interaction inhibition. S100A4/TAMRA-MyoIIA peptide fluorescence polarization. inhibition, % at 10.7 µM. 360,000 compounds, 0.14% hits;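 active = mean inhibition of at least 70% across replicates, with every replicate also reaching that level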
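System – human S100A4 monomer protein, biochemical binding assay · Buffer or medium – Calcium-containing HEPES buffer, pH 7.2 · Timing – 5 min between mix addition and reading · Also added – TAMRA-labelled myosin IIA heavy-chain peptide probe, 5 nM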
PGC1a acetyl inh: PGC1a acetylation modulation, inhibitor mode; 350,000 compounds, 0.17% hits; inhibition, % at 15.6 µM; U2OS PGC1a acetylation, AlphaScreen anti-acetyl-lysine; with virally co-expressed GCN5 acetyltransferase; AID 651687;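 active = every replicate shows inhibition of at least 40%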;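 also: 0% = neutral control wells and 100% = positive control wells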
ERAP1 HTS inh: ERAP1 (human) enzyme inhibition | Q9NZ08 | recombinant ERAP1, Leu-AMC fluorescence, 60 min | inhibition, % at 10.7 µM | 340,000 compounds, 0.15% hits;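 active = mean replicate inhibition of at least 30%, or all replicates individually reaching that 30% level; inactive = mean below 30% and not every replicate reaching it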;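 also: 0% = neutral control wells and 100% = L-leucinethiol positive control wells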
CASP6 VEID inh: caspase-6 (human) enzyme inhibition | P55212 | purified caspase-6, Z-VEID-R110 cleavage fluorescence | inhibition, % at 12.5 µM | 350,000 compounds, 0.53% hits;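 active = mean inhibition across replicates at least about 35%, with every replicate also reaching that limit, limit read from the data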;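 also: 0% = median of neutral control wells and 100% = no fluorescence left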
ARNT TACC3 PPI: ARNT/TACC3 interaction disruption | 390,000 compounds, 0.66% hits | Q9Y6A5 | AlphaScreen His-ARNT PAS-B/GST-TACC3 binding, luminescence; TACC3 fragment carries E629A point mutation | inhibition, % at 9.99 µM | AID 623870;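 active = mean inhibition of replicates at least 50% and at least half of replicates each reaching 50%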;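 also: 0% = complete ARNT plus TACC3 wells and 100% = ARNT alone without TACC3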
Ecoli rRNA inh: selective bacterial rRNA inhibition in E. coli; 350,000 compounds, 1.6% hits; E. coli WT GFP vs humanized-ribosome RFP mutants, fluorescence, 24 h; active compounds read low; DMSO median 0, no signal -100; AID 720706; GFP signal change (wild-type ribosome), % (test concentration not listed);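 active = significant combined selectivity score with lowered wild-type GFP, culture density cut under 30%, mutant RFP and density less affected; inactive = any of these conditions unmet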
* = called active by the depositor; x = not tested or not shown.

SMILES	S100A4 inh HTS	PGC1a acetyl inh	ERAP1 HTS inh	CASP6 VEID inh	ARNT TACC3 PPI	Ecoli rRNA inh
COc1ccc(C(CC(=O)O)N2Cc3ccccc3C2=O)cc1 (stereo not drawn)	-6.3	0.7	-5.6	-3.7	5.9	-1.4
Nc1nc2c(s1)CCCCCCCCCC2	4.6	-6.0	6.5	-2.3	x	-50.4*
COc1cccc(/C=N/Nc2nccnc2Cl)c1O	1.0	36.2	-1.1	-2.7	x	-52.1
Cc1ccc2nc(SCC(=O)c3ccc4c(c3)OCO4)[nH]c2c1	3.2	5.2	-2.1	-0.5	3.3	-22.6*
COc1ccc(C(=O)NC(=S)NNC(=O)COc2ccccc2)cc1	0.4	-4.6	3.4	-0.8	-0.4	-5.8
O=C(O)C(Cc1ccccc1)N1C(=O)/C(=C/C=C/c2ccco2)SC1=S (stereo not drawn)	-86.2	6.3	15.0	91.2*	2.3	14.3
Clc1cccc(Cc2c(-c3ccco3)nc3c4ccccc4ccn23)c1	-16.5	x	-0.4	15.3	x	x
CC(C)(Cc1ccc(O)cc1)NC(=O)CC(=O)N/N=C/c1ccc([N+](=O)[O-])cc1	-1.3	1.2	-4.9	3.8	-2.7	-17.1*
COc1ccc(NC(=O)Nc2cccc3c2O[C@H](CN(C)CC2CCCCC2)[C@H](C)CN([C@@H](C)CO)C3=O)cc1	-5.2	-8.6	0.5	0.5	4.5	1.5
CCN(CC)S(=O)(=O)c1cccc(NC(=O)COc2ccc(C#N)cc2OC)c1	x	x	x	x	-0.2	x
CS(=O)(=O)c1ccc(N)c(SSc2cc(S(C)(=O)=O)ccc2N)c1	-9.8	2.5	38.9*	0.9	0.8	3.4
CCN(CC)CCN(C(=O)c1ccc2ccccc2c1)c1nc2cc3c(cc2s1)OCO3	2.4	x	0.4	-3.3	3.5	-8.0
COc1ccc(CCC(=O)Nc2ccc(S(=O)(=O)Nc3nccc(C)n3)cc2)cc1	-2.0	14.4	3.3	58.1*	-6.4	-0.9
Cc1ccc(C(=O)Nc2ccccc2-c2ccccc2)o1	x	-12.8	x	x	-2.6	x
O=C(O)c1cccc(S(=O)(=O)N(Cc2ccccc2)c2ccccc2)c1	5.3	6.0	-0.2	2.1	-6.1	-39.1
COc1ccc(C)cc1NC(=O)c1nn(C)cc1Br	0.3	x	4.7	1.2	-5.9	-14.8*
COc1ccccc1C(=O)OCc1c(-c2ccccc2)ncc2ccccc12	10.0	-1.5	x	-3.0	17.4	-25.1*
Cc1cc(=O)oc2c3c(cc(OCC(=O)N[C@@H](Cc4ccccc4)C(=O)O)c12)OC(C)(C)CC3	-0.2	5.3	-8.8	0.1	11.9	-31.2*
COc1ccc(-c2c(C(=O)c3ccccc3)[nH]c(N)c2C(N)=O)cc1OC	-1.4	x	-5.7	-0.1	x	7.4
Cc1cccc(C(=O)NC(=S)NNC(=O)c2ccccc2Cl)c1	0.7	x	1.3	-2.2	16.7	-47.2
COc1ccccc1CN(C)C(=O)CN1CCN(CC(=O)Nc2ccccc2Cl)CC1	-2.8	1.5	0.4	36.5*	-5.9	-5.5
COCC(=O)N(C[C@H]1N[C@H](CO)[C@@H]1c1ccc(C2=CCCC2)cc1)C(C)C	x	-4.4	x	x	4.6	2.4
Cc1cc(C(=O)NNC(=S)NC(=O)/C=C/c2ccccc2Cl)n[nH]1	5.9	-10.6	-1.4	9.1	62.1*	-15.5
COc1ccc(C2CC(c3cccs3)=NN2S(C)(=O)=O)cc1 (stereo not drawn)	-15.8	2.5	-2.1	-0.5	-1.2	1.4
O=C(Nc1ccccc1C(=O)O)/C(=C/c1ccc(Cl)cc1Cl)NC(=O)c1ccco1	1.0	-0.7	-1.0	2.5	-5.1	-32.0*
SMILES	S100A4 inh HTS	PGC1a acetyl inh	ERAP1 HTS inh	CASP6 VEID inh	ARNT TACC3 PPI	Ecoli rRNA inh
CN(Cc1ccccc1)C1=CC(=[N+]2CCCCC2)CC(C)(C)C1	-6.7	-1.0	23.3	-0.6	4.4	-51.5*
C[C@@H]1CN([C@@H](C)CO)C(=O)c2cccc(NC(=O)Nc3ccc4c(c3)OCO4)c2O[C@@H]1CN(C)CC1CC1	8.1	2.9	-3.4	-1.9	x	1.7
COC1(OC)N=C(N)C2(C#N)C(c3cccc(Oc4ccccc4)c3)C12C#N (stereo not drawn)	x	8.0	x	x	2.2	x
CC(=O)C1C(c2cn(-c3ccccc3)nc2-c2cccs2)NC(=O)NC1(O)C(F)(F)F (stereo not drawn)	x	x	x	x	47.0*	x
O=[N+]([O-])c1ccc(CN2CCN(c3ccccc3)CC2)o1	-0.7	x	5.2	5.9	-3.9	18.0
OCCNc1nc(Nc2ccc(Cl)cc2)nc(N2CCCC2)n1	1.7	x	-1.3	1.8	-2.9	-3.3
C[C@@H]1CN([C@H](C)CO)C(=O)c2cc(N(C)C)ccc2O[C@@H](C)CCCCO[C@H]1CN(C)C(=O)Cc1ccccc1	24.0	-119.4	1.2	-0.8	2.1	-0.2
COc1cc(SC)ccc1C(=O)Nc1cccc(S(=O)(=O)NC2=NCCCCC2)c1	5.8	-11.3	2.4	-2.9	16.2	-8.8
COc1ccc(-c2c[n+](CC(=O)N3c4ccccc4Sc4ccccc43)c3n2CCC3)cc1	-0.2	x	2.4	5.0	5.0	-45.1*
Cc1cc(C)cc(OCC(=O)NNC(=O)c2ccccn2)c1	-21.5	8.9	3.5	-0.1	68.1*	-51.7
CN1CCN(CC(O)Cn2c3ccccc3c3ccccc32)CC1 (stereo not drawn)	-2.6	-4.9	-1.9	-4.5	-6.4	-9.1
COc1ccc(/C=C/c2nc(-c3ccccc3O)n[nH]2)cc1OC	x	-14.8	x	x	13.3	x
O=C(Nc1ccccc1F)N1CC(=O)N2[C@H](CO)[C@H](c3ccc(C#CC4CC4)cc3)[C@H]2C1	1.5	2.5	-1.9	0.7	x	2.0
Cc1ccccc1NC1=C/C(=N\S(=O)(=O)c2cccs2)c2ccccc2C1=O	x	88.0*	x	x	16.3	x
CCOc1ccc(NC(=O)CN(C)C(=O)Cn2cnc3c2c(=O)n(C)c(=O)n3C)cc1OCC	-0.8	x	30.2*	-2.3	-1.2	6.3
Cc1ccc(SCc2cn3c(C)csc3n2)cc1	-4.9	1.6	1.0	-4.2	4.0	-51.1*
Cc1ccc(N(CCC(=O)O)S(=O)(=O)c2ccccc2)cc1	x	x	x	x	-10.9	x
NC(=O)c1snnc1-c1ccccc1	-11.7	2.9	x	-4.9	-13.3	-0.5
O=C(CC1(c2ccc(Cl)cc2)C2CC3CC(C2)CC1C3)NCCO (stereo not drawn)	-1.5	1.9	-2.6	-1.6	20.4	-42.4*
Clc1ccc(-c2csc3ncnc(Cl)c23)cc1	x	x	x	x	-3.4	x
Oc1ccc(COCc2ccccc2)c2cccnc12	4.8	-10.6	x	x	79.6*	x
Cc1noc(C)c1NC(=O)N(C)C[C@@H]1Oc2ncc(C#CC3CCCC3)cc2C(=O)N([C@H](C)CO)C[C@@H]1C	-2.1	-6.7	-1.8	-1.4	-0.8	3.2
O=C(c1ccc(Cl)cc1)N1CCc2c([nH]c3ccccc23)C1C(F)(F)F (stereo not drawn)	-2.4	9.7	5.2	1.9	-27.6	-21.1*

Assay outcomes from PubChem BioAssay.
